In series [1] the test system is Plasma. Kind of series: fCmax in human plasma at 40 mg administered as single dose. In kind it is ADME, cell-free. In a few lines: (§1)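 Phase 1 single ascending oral dose in healthy volunteers, with N per dose group. Total plasma Cmax and AUC(0-∞) were measured. Free-drug exposures were derived from these using plasma protein binding (human plasma fu measured at 0.5 μg/mL).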

Series [2] has as its system Plasma. The series is described as follows: fAUC (0 to infinity) in human plasma at 40 mg administered as single dose. In kind it is ADME, cell-free. A digest of the protocol:
as §1

Series [3] can be described thus: Oral bioavailability in rat at 10 mg/kg. In kind it is ADME, organism-based. The settings on record: in vivo. A digest of the protocol: (§2)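 Rat and dog given 1 mg/kg iv, or po at 10 mg/kg (rat) or 5 mg/kg (dog). Plasma sampled to 24 h. AUC(0-24) as free drug using plasma protein binding values. Geometric mean of n = 2 animals/group; dog po n = 3 or n = 1.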
Series [4] deals with Rattus norvegicus. The series is described as follows: fAUC (0 to 24 hrs) in rat at 10 mg/kg, po. In kind it is ADME, organism-based. More on the design: dose 10 mg/kg, route oral. The settings on record: in vivo. A digest of the protocol: as §2
Series [5] is described as follows: Volume of distribution at steady state in rat at 1 mg/kg, iv. In kind it is ADME, organism-based. Also noted: dose 1 mg/kg, route intravenous. The settings on record: in vivo, read-out: Vdss. A digest of the protocol: as §2
For series [6], the system named is Canis familiaris. Kind of series: fAUC (0 to 24 hrs) in dog at 1 mg/kg, iv. In kind it is ADME, organism-based, Canis lupus familiaris. More on the design: dose 1 mg/kg, route intravenous. The settings on record: in vivo. In a few lines: as §2
Series [7] is described as follows: Fraction unbound in rat plasma at 0.5 ug/ml. In kind it is ADME, cell-free. In a few lines:
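Unbound fraction in rat, dog or human plasma, measured at a drug concentration of 0.5 μg/mL.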

A further series has as its system Homo sapiens. Kind of series: Inhibition of HMG-CoA reductase in human assessed as decrease in AUC (0 to 24 hrs) of mevalonate level in plasma at 40 mg administered as single dose relative to control. In kind it is functional.
The nature of series [8]: Half life in dog at 1 mg/kg, iv. In kind it is ADME, organism-based, Canis lupus familiaris. More on the design: dose 1 mg/kg, route intravenous. The following applies: in vivo. In a few lines:
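Intravenous 1 mg/kg dose in rat or dog. Terminal half-life was derived from plasma concentrations and is reported as the geometric mean of n = 2 animals per group.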

The nature of series [9]: Systemic plasma clearance in rat at 1 mg/kg, iv. In kind it is ADME, organism-based. More on the design: dose 1 mg/kg, route intravenous. A digest of the protocol:
as §2

The next series concerns the target T1, OATP1B3 (Homo sapiens, UniProt Q9NPD5).
T1 sequence (Q9NPD5 whole entry): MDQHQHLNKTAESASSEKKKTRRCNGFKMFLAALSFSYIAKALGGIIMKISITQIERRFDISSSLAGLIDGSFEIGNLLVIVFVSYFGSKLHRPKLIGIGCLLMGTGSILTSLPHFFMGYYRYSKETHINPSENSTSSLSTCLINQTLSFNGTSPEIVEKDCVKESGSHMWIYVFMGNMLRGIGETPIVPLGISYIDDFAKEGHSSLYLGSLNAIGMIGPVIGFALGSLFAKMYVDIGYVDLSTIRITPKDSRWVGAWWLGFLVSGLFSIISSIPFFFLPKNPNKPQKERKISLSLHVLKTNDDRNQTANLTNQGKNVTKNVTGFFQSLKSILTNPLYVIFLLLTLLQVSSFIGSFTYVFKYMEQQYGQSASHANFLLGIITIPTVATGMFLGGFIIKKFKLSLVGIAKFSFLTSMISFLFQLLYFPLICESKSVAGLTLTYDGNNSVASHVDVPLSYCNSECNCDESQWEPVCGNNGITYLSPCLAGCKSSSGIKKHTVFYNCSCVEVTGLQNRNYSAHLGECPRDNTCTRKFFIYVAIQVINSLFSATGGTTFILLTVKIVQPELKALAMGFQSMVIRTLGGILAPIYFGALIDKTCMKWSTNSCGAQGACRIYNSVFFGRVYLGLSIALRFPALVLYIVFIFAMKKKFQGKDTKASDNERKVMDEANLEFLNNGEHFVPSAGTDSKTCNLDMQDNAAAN
The series is described as follows: Drug uptake by human hepatic OATP1B3 transporter expressed in HEK293 cells at 1 uM relative to wild-type HEK293 cells. In kind it is ADME, cell-based. The following applies: HEK293 cells expressing human OATP1B3, read-out: FC. In a few lines: (§3)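 Individual hepatic OATP transporters were over-expressed in CHO or HEK293 cells: rat rOatp1a1, rOatp1a4 and rOatp1b2, and human hOATP1B1, hOATP1B3 and hOATP2B1. Substrate uptake is expressed as fold difference relative to the wild-type parental line. Rosuvastatin/pravastatin served as positive control and midazolam as negative control in each assay.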

For series [10], the system named is Canis familiaris. The series is described as follows: fAUC (0 to 24 hrs) in dog at 5 mg/kg, po. The following applies: in vivo. In kind it is ADME, organism-based, Canis lupus familiaris. Also noted: dose 5 mg/kg, route oral. A digest of the protocol:
as §2

Series [11] in a line: Ratio of fAUC (0 to 24 hrs) in liver to plasma in Sprague-Dawley rat at 10 mg/kg, po. In kind it is ADME, organism-based. More on the design: dose 10 mg/kg, route oral. The settings on record: liver and plasma. In a few lines:
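Sprague-Dawley rats given a single oral dose (10 or 25 mg/kg). Free drug measured in liver and plasma at 0, 0.5, 1, 2, 3, 4, 7 and 24 h, n = 3/time point.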

Series [12] can be described thus: Drug excretion in human urine after 24 hrs. The settings on record: read-out: Activity. In kind it is ADME, tissue-based. In a few lines: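 Single ascending oral dose in healthy volunteers; the percentage of drug excreted in urine was measured at 24 h post dose.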
In a further series the target is T2, OATP1B1 (Homo sapiens, UniProt Q9Y6L6).
T2 sequence (Q9Y6L6 whole entry): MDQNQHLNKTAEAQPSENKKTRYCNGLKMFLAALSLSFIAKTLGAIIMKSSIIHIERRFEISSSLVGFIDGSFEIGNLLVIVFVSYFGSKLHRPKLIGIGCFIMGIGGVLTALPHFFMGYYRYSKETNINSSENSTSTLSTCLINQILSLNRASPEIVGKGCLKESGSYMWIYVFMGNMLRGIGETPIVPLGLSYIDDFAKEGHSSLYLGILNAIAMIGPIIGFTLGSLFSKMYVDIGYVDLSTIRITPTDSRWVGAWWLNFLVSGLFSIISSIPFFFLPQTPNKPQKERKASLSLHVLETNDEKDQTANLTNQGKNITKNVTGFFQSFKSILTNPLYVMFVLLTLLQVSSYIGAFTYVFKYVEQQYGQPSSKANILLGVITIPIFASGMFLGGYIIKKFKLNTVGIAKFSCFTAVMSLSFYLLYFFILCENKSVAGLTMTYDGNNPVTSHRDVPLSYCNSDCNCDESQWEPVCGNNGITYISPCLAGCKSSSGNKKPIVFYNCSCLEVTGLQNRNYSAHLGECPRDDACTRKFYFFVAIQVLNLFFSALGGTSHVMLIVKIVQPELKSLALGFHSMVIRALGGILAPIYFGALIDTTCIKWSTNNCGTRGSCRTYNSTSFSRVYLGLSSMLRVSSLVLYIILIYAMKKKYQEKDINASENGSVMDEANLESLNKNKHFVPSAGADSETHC
Kind of series: Drug uptake by human hepatic OATP1B1 transporter expressed in HEK293 cells at 1 uM relative to wild type HEK293 cells. In kind it is ADME, cell-based. The settings on record: HEK293 cells expressing human OATP1B1, read-out: FC. In a few lines:
as §3

Series [13] deals with Rattus norvegicus. The series is described as follows: fCmax in rat at 10 mg/kg, po. The following applies: in vivo. In kind it is ADME, organism-based. More on the design: dose 10 mg/kg, route oral. In a few lines: (§4)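 Single po dose: rat 10 mg/kg (n = 2), dog 5 mg/kg (n = 1 or 3 animals). Values are geometric means. Cmax is given as free drug concentration using plasma protein binding values, which were determined at 0.5 μg/mL.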

Series [14] concerns Canis familiaris. The series is described as follows: fCmax in dog at 5 mg/kg, po. Also noted: dose 5 mg/kg, route oral. The settings on record: in vivo. In kind it is ADME, organism-based, Canis lupus familiaris. A digest of the protocol: as §4
Series [15] in a line: Systemic plasma clearance in dog at 1 mg/kg, iv. In kind it is ADME, organism-based, Canis lupus familiaris. More on the design: dose 1 mg/kg, route intravenous. A digest of the protocol:
as §2

Series [16] in a line: Volume of distribution at steady state in dog at 1 mg/kg, iv. Also noted: dose 1 mg/kg, route intravenous. In kind it is ADME, organism-based, Canis lupus familiaris. The following applies: in vivo, read-out: Vdss. A digest of the protocol: as §2

With `O=C([O-])C[C@H](O)C[C@H](O)CCn1c(-c2ccc(F)cc2)nc(C(=O)NCc2cccc(F)c2)c1C1CC1.[Na+]`, the fCmax turned out to be 0.653 ng/mL with Plasma [1], 2 ng/mL with Rattus norvegicus [13] and 5.4 ng/mL with Canis familiaris [14]. Further, the fAUC in the series with Plasma [2] stood at 1.81 ng·h/mL; in the series on Rattus norvegicus [4] it was 2.7 ng·h/mL; in the series on Canis familiaris [6], 293 ng·h/mL; in the series on Canis familiaris [10], 51 ng·h/mL. In addition, the bioavailability (commonly the share of a dose that reaches the circulation, judged against a reference dose that is usually intravenous) in series [3] is 0.3%. Moreover, the Vd in series [5] was 0.17 L/kg; in series [16] it was 0.1 L/kg. Besides, the fraction unbound (as a rule, the share of the substance not bound to proteins or other matrix) at 0.5 ug/ml in [7] was found to be 0.15. For the same molecule, in the series with Homo sapiens, the “inhibition (INH)” value was -39%. Also, in series [8], the half-life (as a rule, the time needed for the level to fall by half in the phase considered) was 16.2 min. For the same molecule, the clearance (in general, a measure of how efficiently the substance is removed, as volume per time) in [9] worked out at 39 mL/min/kg; in series [15], 25 mL/min/kg. The uptake ratio at 1 µM turned out to be 34.5 at OATP1B3 and 49 at OATP1B1. For the same molecule, the Kp uu in [11] was found to be 41. Also, the dose excreted at 24 h in series [12] was less than 1%.

As to `Cc1ccc(CNC(=O)c2nn(-c3ccc(F)cc3)c(CC[C@@H](O)C[C@@H](O)CC(=O)O)c2C(C)C)cc1`, the fCmax with Plasma [1] turned out to be 90.3 ng/mL; with Rattus norvegicus [13], 1.3 ng/mL; with Canis familiaris [14] it was 51.5 ng/mL. Besides, the fAUC with Plasma [2] was found to be 261 ng·h/mL; in the series with Rattus norvegicus [4], 6.4 ng·h/mL; with Canis familiaris [6] it was 28 ng·h/mL; in the series with Canis familiaris [10] it was 64 ng·h/mL. The same molecule displayed a bioavailability in series [3] of 6%. In addition, the results for the Vd in series [5] and in series [16] were 0.14 L/kg and 0.1 L/kg, respectively. Further, the fraction unbound at 0.5 ug/ml in [7] is 0.016. The “inhibition (INH)” value with Homo sapiens is -41%. Further, the half-life in series [8] was 46.8 min. Also, the clearance in series [9] came out at 27 mL/min/kg; in series [15] it was 19 mL/min/kg. Moreover, the values for the uptake ratio at 1 µM at OATP1B3 and at OATP1B1 were 11.1 and 21.6, respectively. Besides, in [12], the dose excreted at 24 h is 12%.

Regarding `Cc1ncc2n1-c1ccc(Cl)cc1C(c1ccccc1F)=NC2` [MIDAZOLAM], the uptake ratio at 1 µM on OATP1B3 is 0.9; at OATP1B1, 0.6.

For `CC[C@H](C)C(=O)O[C@H]1C[C@H](O)C=C2C=C[C@H](C)[C@H](CC[C@@H](O)C[C@@H](O)CC(=O)O)[C@H]21` [PRAVASTATIN], the uptake ratio at 1 µM on OATP1B3 was found to be 13; at OATP1B1, 73.7.

Turning to `CC(C)c1nc(N(C)S(C)(=O)=O)nc(-c2ccc(F)cc2)c1/C=C/[C@@H](O)C[C@@H](O)CC(=O)O` [ROSUVASTATIN], in series [7], the fraction unbound at 0.5 ug/ml was determined as 0.06. The figures for the uptake ratio at 1 µM at OATP1B3 and on OATP1B1 were 3.7 and 14.4, respectively. Also, in [11], the Kp uu came out at 30.

These data come from ChEMBL document CHEMBL1781963, “Discovery of novel hepatoselective HMG-CoA reductase inhibitors for treating hypercholesterolemia: a bench-to-bedside case study on tissue selective drug distribution” (Bioorg Med Chem Lett, 2011).
